In ChEMBL document CHEMBL1154402, “Antiviral effect of orally administered (-)-beta-D-2-aminopurine dioxolane in woodchucks with chronic woodchuck hepatitis virus infection” (Antimicrob Agents Chemother, 2007):

Experiments:
[1] = system: Woodchuck hepatitis virus; test: Antiviral activity against woodchuck hepatitis virus infected woodchucks assessed as log reduction of serum viral DNA per ml of serum after 4 weeks; format: functional
[2] = system: Woodchuck hepatitis virus; test: Antiviral activity against woodchuck hepatitis virus infected woodchucks assessed as log reduction of serum viral DNA per ml of serum after 12 weeks; format: functional
Marmota monax [3] = test: Terminal elimination half life in woodchuck hepatitis virus-negative woodchucks assessed as 9-(beta-D-1,3-dioxolan-4-yl)guanine at 33.3 mg/kg, iv administered as single dose; format: ADME, organism-based; parameters: dose 33.3 mg/kg, route intravenous; settings: in vivo
In short: (§1)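 Three WHV-negative adult woodchucks got a 33.3 mg/kg iv bolus, with one saline control. After a 4-week washout the same three got 33.3 mg/kg orally. Blood was drawn predose and at 0.25–24 h. Serum APD and DXG were measured by HPLC-UV (LOQ 0.2 µM) and analysed noncompartmentally. AUC0-∞ used the trapezoidal rule, extrapolated by Clast/λz.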

Marmota monax [4] = test: AUC (0 to infinity) in woodchuck hepatitis virus-negative woodchucks assessed as 9-(beta-D-1,3-dioxolan-4-yl)guanine at 33.3 mg/kg, iv administered as single dose; format: ADME, organism-based, Plasma; parameters: time infinity, dose 33.3 mg/kg, route intravenous; settings: in vivo; in short: as §1
Mus musculus = test: Terminal elimination half life in orally dosed mouse assessed as 9-(beta-D-1,3-dioxolan-4-yl)guanine; format: ADME, organism-based; settings: in vivo, po
Marmota monax [5] = test: AUC (0 to infinity) in woodchuck hepatitis virus -negative woodchucks assessed as 9-(beta-D-1,3-dioxolan-4-yl)guanine at 33.3 mg/kg, iv administered as single dose followed by dose of 33.3 mg/kg, po after 4 weeks washout period; format: ADME, organism-based, Plasma; settings: in vivo, 672 h; in short: as §1
Marmota monax [6] = test: Cmax in woodchuck hepatitis virus-negative woodchucks assessed as 9-(beta-D-1,3-dioxolan-4-yl)guanine at 33.3 mg/kg iv followed by after 4 weeks washout period administered 33.3 mg/kg, po; format: ADME, organism-based; settings: in vivo, 672 h; in short: as §1
[7] = AUC (0 to infinity) in orally dosed mouse; format: ADME, organism-based; parameters: route oral, time infinity; settings: plasma, po
[8] = AUC (0 to infinity) in iv dosed mouse; format: ADME, organism-based; parameters: route intravenous, time infinity; settings: plasma
Marmota monax [9] = test: Terminal elimination half life in woodchuck hepatitis virus -negative woodchucks assessed as 9-(beta-D-1,3-dioxolan-4-yl)guanine at 33.3 mg/kg, iv administered as single dose followed by dose of 33.3 mg/kg, po after 4 weeks washout period; format: ADME, organism-based; settings: in vivo, 672 h; in short: as §1
Marmota monax [10] = test: Cmax in woodchuck hepatitis virus-negative woodchucks assessed as 9-(beta-D-1,3-dioxolan-4-yl)guanine at 33.3 mg/kg, iv administered as single dose; format: ADME, organism-based; parameters: dose 33.3 mg/kg, route intravenous; settings: in vivo; in short: as §1
Rhesus monkey = test: Terminal elimination half life in orally dosed monkey assessed as 9-(beta-D-1,3-dioxolan-4-yl)guanine; format: ADME, organism-based, Macaca mulatta; settings: in vivo, po
[11] = Oral bioavailability in mouse; format: ADME, organism-based; settings: in vivo

Nc1ccn([C@H]2C[C@H](O)[C@@H](CO)O2)c(=O)n1 [DOXECITINE]
Activity [1]: 2

CC(C)OC(=O)OCOP(=O)(CO[C@H](C)Cn1cnc2c(N)ncnc21)OCOC(=O)OC(C)C.O=C(O)/C=C/C(=O)O [TENOFOVIR DISOPROXIL FUMARATE]
Activity [1]: 1.5

CCCCCCCCCCCCCCCCOCCCOP(=O)(O)OCCOCn1cnc2c(=O)[nH]c(N)nc21
Activity [1]: 1.4

C=C1[C@H](CO)[C@@H](O)C[C@@H]1n1cnc2c(=O)[nH]c(N)nc21.O [ENTECAVIR]
Activity [1]: 7

CC(C)(C)C(=O)OCOP(=O)(COCCn1cnc2c(N)ncnc21)OCOC(=O)C(C)(C)C [ADEFOVIR DIPIVOXIL]
Activity [1]: 1.8 | Activity [2]: >2.5

Nc1nc2c(ncn2[C@H]2CO[C@@H](CO)O2)c(=O)[nH]1
beta t1/2 (Marmota monax [3]): 3.7 h | AUC (Marmota monax [4]): 146.2 µM·h | beta t1/2 (Mus musculus): 1 h | AUC (Marmota monax [5]): 309.7 µM·h | Cmax (Marmota monax [6]): 20.3 µM | AUC(0-inf) [7]: 930 µM·h | AUC(0-inf) [8]: 818 µM·h | beta t1/2 (Marmota monax [9]): 12.1 h | Cmax (Marmota monax [10]): 24.6 µM | beta t1/2 (Rhesus monkey): 1.5 h | bioavailability [11]: 114%

Cc1cn([C@@H]2C[C@@H](O)[C@H](CO)O2)c(=O)[nH]c1=O [TELBIVUDINE]
Activity [1]: 7
